ChEMBL document CHEMBL1158430, “Bulky 1,4-benzoxazine derivatives with antifungal activity” (2009)
In brackets after ≈: the same amount, converted by molar mass. Activity calls are given as the source filed them. No cut-off for these calls is given here.

Experiments:
[1] = test system: Candida parapsilosis; assay: Antifungal activity against Candida parapsilosis after 48 hrs by broth microdilution assay; format: functional; settings: Lodderomyces parapsilosis
How it was run: (§1)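 Yeasts kept on Sabouraud agar by serial passage. A single colony was suspended in saline, washed twice, counted by hemocytometer and added at 5 × 10⁴ CFU in RPMI 1640/MOPS pH 7.0 to serial compound dilutions. Compounds were stocked in 20% ethanol. Incubation was at 37 °C. MIC is the lowest concentration giving complete growth inhibition, read visually.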

[2] = test system: Cryptococcus neoformans; assay: Antifungal activity against Cryptococcus neoformans CAP67 after 48 hrs by broth microdilution assay; format: functional; settings: CAP67, 48 h
[3] = test system: Nakaseomyces glabratus; assay: Antifungal activity against Candida glabrata after 24 hrs by broth microdilution assay; format: functional; how it was run: as §1
[4] = test system: Candida albicans; assay: Antifungal activity against Candida albicans CA-6 infected in CD1 mouse assessed as survival from fungus-induced mortality at 10 mg/kg, ip pretreated 2 hrs before fungus-challenge and once daily for 6 days; format: functional
How it was run: (§2)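 Female outbred CD1 mice, 8–10 weeks old, infected i.v. on day 0 with C. albicans CA-6 blastospores (7 × 10⁵/mouse). Given 10 mg/kg i.p. 2 h before infection, then once daily for 6 consecutive days. Vehicle was 0.2 ml 2% EtOH in saline i.p. Survival monitored over a 30-day observation period. Three repeat experiments, 4 animals/group.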

[5] = test system: Candida albicans; assay: Antifungal activity against Candida albicans CA-6 after 48 hrs by broth microdilution assay; format: functional; settings: CA-6, 48 h; how it was run: as §1
[6] = test system: Nakaseomyces glabratus; assay: Antifungal activity against Candida glabrata after 48 hrs by broth microdilution assay; format: functional; how it was run: as §1
[7] = test system: Candida albicans; assay: Antifungal activity against Candida albicans CA-6 after 24 hrs by broth microdilution assay; format: functional; settings: CA-6, 24 h; how it was run: as §1
[8] = test system: Cryptococcus neoformans; assay: Antifungal activity against Cryptococcus neoformans 6995 after 48 hrs by broth microdilution assay; format: functional; settings: Cryptococcus neoformans, 6995, 48 h
[9] = test system: Candida albicans; assay: Antifungal activity against Candida albicans CA-6 infected in CD1 mouse assessed as reduction of inflammatory foci in kidney at 10 mg/kg, ip pretreated 2 hrs before fungus-challenge and once daily for 6 days measured 7 days post-infection by periodic acid-Schiff staining; format: functional, organism-based; parameters: dose 10 mg/kg
How it was run: (§3)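 CD1 mice were challenged i.v. with 7 × 10⁵ CA-6 per mouse. Dosing was 10 mg/kg 2 h before challenge, then once daily for 6 days. Kidneys were excised 7 days post-infection, formalin-fixed and paraffin-embedded. Sections were stained with periodic acid-Schiff and assessed histologically for fungal cells and inflammatory foci.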

[10] = test system: Pichia kudriavzevii; assay: Antifungal activity against Candida krusei after 24 hrs by broth microdilution assay; format: functional; how it was run: as §1
[11] = test system: Pichia kudriavzevii; assay: Antifungal activity against Candida krusei after 48 hrs by broth microdilution assay; format: functional; how it was run: as §1
[12] = test system: Candida albicans; assay: Antifungal activity against Candida albicans PCA-2 after 24 hrs by broth microdilution assay; format: functional; settings: PCA-2, 24 h; how it was run: as §1
[13] = test system: Candida albicans; assay: Antifungal activity against Candida albicans CA-6 infected in CD1 mouse assessed as reduction fungal cell number in kidney at 10 mg/kg, ip pretreated 2 hrs before fungus-challenge and once daily for 6 days measured 7 days post-infection by periodic acid-Schiff staining; format: functional, organism-based; parameters: dose 10 mg/kg; how it was run: as §3
[14] = test system: Candida albicans; assay: Antifungal activity against Candida albicans PCA-2 after 48 hrs by broth microdilution assay; format: functional; settings: PCA-2, 48 h; how it was run: as §1
[15] = test system: Candida albicans; assay: Antifungal activity against Candida albicans CA-6 infected in CD1 mouse assessed as reduction of fungal burden in kidneys at 10 mg/kg, ip pretreated 2 hrs before fungus-challenge and once daily for 6 days measured 7 days post-infection; format: functional, organism-based; parameters: dose 10 mg/kg; settings: Kidney
How it was run: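 Female outbred CD1 mice, 8–10 weeks old, were infected i.v. on day 0 with 2.5 × 10⁵ CA-6 blastospores. Dosing was 10 mg/kg i.p. 2 h before challenge, then daily for 6 days; vehicle was 0.2 ml 2% EtOH in saline i.p. At day 7, kidney homogenates were serially diluted and plated on Sabouraud agar for CFU. Three experiments, 4 mice/group.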

[16] = test system: Candida albicans; assay: Antifungal activity against Candida albicans CA-6 infected in CD1 mouse assessed as reduction of fungal burden in kidneys treated with 0.3 ml serum of 10 mg/kg, ip dosed mouse collected after 1 hr determined 7 days post-infection; format: functional, organism-based; parameters: dose 10 mg/kg; settings: Kidney
How it was run: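 Donor mice received 10 mg/kg i.p. or vehicle (0.2 ml 2% EtOH in saline); serum was collected 1 h later. Recipient CD1 mice received 0.3 ml serum i.p. 1 h before i.v. challenge with 7 × 10⁵ CA-6 per mouse. Kidney CFU were counted on Sabouraud agar 7 days after challenge.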

[17] = test system: Candida parapsilosis; assay: Antifungal activity against Candida parapsilosis after 24 hrs by broth microdilution assay; format: functional; settings: Lodderomyces parapsilosis; how it was run: as §1
[18] = test system: Candida albicans; assay: Antifungal activity against Candida albicans CA-6 infected in CD1 mouse assessed as survival days in 30 days observation period at 10 mg/kg, ip pretreated 2 hrs before fungus-challenge and once daily for 6 days; format: functional; settings: route intraperitoneal; how it was run: as §2

Which results are given for `OC(Cn1cncn1)(Cn1cncn1)c1ccc(F)cc1F` [FLUCONAZOLE]?
MIC [1]: 15.6 µg/mL (≈ 50.9 µM); MIC [2]: 0.49 µg/mL (≈ 1.6 µM); MIC [3]: 125 µg/mL (≈ 408 µM); Activity ([4]; route intraperitoneal): 75%; MIC [5]: < 0.0076 µg/mL; MIC [6]: 250 µg/mL (≈ 816 µM); MIC [7]: < 0.0076 µg/mL; MIC [8]: 3.9 µg/mL (≈ 12.7 µM); Activity [9]: Active; MIC [10]: 250 µg/mL (≈ 816 µM); MIC [11]: > 500 µg/mL; MIC [12]: > 500 µg/mL; Activity [13]: Active; MIC [14]: > 500 µg/mL; Activity [15]: Active; Activity [16]: Active; MIC [17]: 7.8 µg/mL (≈ 25.5 µM)

With `CCCCC1Oc2ccc(OC[C@@H]3CO[C@](Cn4ccnc4)(c4ccc(Cl)cc4Cl)O3)cc2N(C)C1=O` (relative stereo) as the compound, how does the MIC [1] read?
The MIC was 500 µg/mL (≈ 915 µM).

What about the MIC [2] of the same compound?
The MIC was 3.9 µg/mL (≈ 7.14 µM).

And the MIC [3]?
Its MIC is 62.5 µg/mL (≈ 114 µM).

And the Activity ([4]; route intraperitoneal)?
Its Activity is 50%.

What about the MIC [5] of the same compound?
The MIC was 0.49 µg/mL (≈ 0.897 µM).

What about the MIC [6] of the same compound?
Its MIC is > 500 µg/mL.

What about the MIC [7] of the same compound?
Its MIC is 0.49 µg/mL (≈ 0.897 µM).

What about the MIC [8] of the same compound?
The MIC was 7.8 µg/mL (≈ 14.3 µM).

What about the Activity [9] of the same compound?
Its Activity is “Active”.

What about the MIC [10] of the same compound?
Its MIC is 3.9 µg/mL (≈ 7.14 µM).

What about the MIC [11] of the same compound?
The MIC was 7.8 µg/mL (≈ 14.3 µM).

And the MIC [12]?
The MIC was > 500 µg/mL.

What about the Activity [13] of the same compound?
Its Activity is “Active”.

And the MIC [14]?
The MIC was > 500 µg/mL.

And the Activity [15]?
The Activity was “Active”.

And the Activity [16]?
Its Activity is “Active”.

What about the MIC [17] of the same compound?
The MIC was 125 µg/mL (≈ 229 µM).

Which MIC [1] does the source give for `CN1C(=O)COc2ccc(OC[C@@H]3CO[C@](Cn4ccnc4)(c4ccc(Cl)cc4Cl)O3)cc21` (relative stereo) here?
The MIC was > 500 µg/mL.

What about the MIC [2] of the same compound?
The MIC was 0.03 µg/mL (≈ 0.0612 µM).

What about the MIC [3] of the same compound?
The MIC was 15.6 µg/mL (≈ 31.8 µM).

And the Activity [4]?
The Activity was “inactive”.

And the MIC [5]?
The MIC was 0.49 µg/mL (≈ 0.999 µM).

What about the MIC [6] of the same compound?
Its MIC is 250 µg/mL (≈ 510 µM).

And the MIC [7]?
Its MIC is 0.49 µg/mL (≈ 0.999 µM).

And the MIC [8]?
The MIC was 1.95 µg/mL (≈ 3.98 µM).

What about the MIC [10] of the same compound?
Its MIC is 15.6 µg/mL (≈ 31.8 µM).

And the MIC [11]?
The MIC was > 500 µg/mL.

What about the MIC [12] of the same compound?
Its MIC is > 500 µg/mL.

And the MIC [14]?
The MIC was > 500 µg/mL.

What about the MIC [17] of the same compound?
Its MIC is > 500 µg/mL.

How did the MIC [1] turn out when `CN1C(=O)COc2ccc(OC[C@H]3CO[C@](Cn4ccnc4)(c4ccc(Cl)cc4Cl)O3)cc21` (relative stereo) was run?
The MIC was > 500 µg/mL.

What about the MIC [2] of the same compound?
The MIC was 0.0019 µg/mL (≈ 0.00387 µM).

And the MIC [3]?
Its MIC is 7.8 µg/mL (≈ 15.9 µM).

What about the Activity [4] of the same compound?
The Activity was “inactive”.

What about the MIC [5] of the same compound?
Its MIC is 0.49 µg/mL (≈ 0.999 µM).

What about the MIC [6] of the same compound?
Its MIC is > 500 µg/mL.

And the MIC [7]?
Its MIC is 0.49 µg/mL (≈ 0.999 µM).

What about the MIC [8] of the same compound?
The MIC was 0.24 µg/mL (≈ 0.489 µM).

And the MIC [10]?
The MIC was 15.6 µg/mL (≈ 31.8 µM).

And the MIC [11]?
Its MIC is > 500 µg/mL.

And the MIC [12]?
Its MIC is > 500 µg/mL.

What about the MIC [14] of the same compound?
The MIC was > 500 µg/mL.

And the MIC [17]?
The MIC was 250 µg/mL (≈ 510 µM).

How did the MIC [1] turn out when `CCCCC1Oc2ccc(OC[C@H]3CO[C@](Cn4ccnc4)(c4ccc(Cl)cc4Cl)O3)cc2N(C)C1=O` (relative stereo) was run?
Its MIC is 31.2 µg/mL (≈ 57.2 µM).

And the MIC [2]?
The MIC was 1.95 µg/mL (≈ 3.57 µM).

What about the MIC [3] of the same compound?
Its MIC is 31.2 µg/mL (≈ 57.2 µM).

And the MIC [5]?
Its MIC is 0.49 µg/mL (≈ 0.897 µM).

What about the MIC [6] of the same compound?
The MIC was 125 µg/mL (≈ 229 µM).

And the MIC [7]?
The MIC was 0.49 µg/mL (≈ 0.897 µM).

And the MIC [8]?
Its MIC is 7.8 µg/mL (≈ 14.3 µM).

And the Activity [9]?
The Activity was “Active”.

And the MIC [10]?
Its MIC is 3.9 µg/mL (≈ 7.14 µM).

And the MIC [11]?
Its MIC is 3.9 µg/mL (≈ 7.14 µM).

And the MIC [12]?
The MIC was 125 µg/mL (≈ 229 µM).

What about the Activity [18] of the same compound?
The Activity was 23 days.

What about the Activity [13] of the same compound?
Its Activity is “Active”.

What about the MIC [14] of the same compound?
The MIC was 125 µg/mL (≈ 229 µM).

What about the Activity [15] of the same compound?
The Activity was “Active”.

And the Activity [16]?
The Activity was “Active”.

What about the MIC [17] of the same compound?
The MIC was 31.2 µg/mL (≈ 57.2 µM).

Which MIC [1] does the source give for `CC(=O)N1CCN(c2ccc(OCC3COC(Cn4ccnc4)(c4ccc(Cl)cc4Cl)O3)cc2)CC1` (centres undefined) [KETOCONAZOLE] here?
The MIC was 0.00095 µg/mL (≈ 0.00179 µM).

And the MIC [2]?
Its MIC is 0.00012 µg/mL (≈ 0.000226 µM).

What about the MIC [3] of the same compound?
Its MIC is 0.12 µg/mL (≈ 0.226 µM).

And the MIC [5]?
The MIC was < 0.0076 µg/mL.

What about the MIC [6] of the same compound?
Its MIC is 1.95 µg/mL (≈ 3.67 µM).

What about the MIC [7] of the same compound?
Its MIC is < 0.0076 µg/mL.

What about the MIC [8] of the same compound?
Its MIC is 0.00095 µg/mL (≈ 0.00179 µM).

What about the MIC [10] of the same compound?
Its MIC is 0.49 µg/mL (≈ 0.922 µM).

And the MIC [11]?
Its MIC is 0.97 µg/mL (≈ 1.83 µM).

What about the MIC [12] of the same compound?
Its MIC is 15.6 µg/mL (≈ 29.4 µM).

And the MIC [14]?
The MIC was 15.6 µg/mL (≈ 29.4 µM).

What about the MIC [17] of the same compound?
Its MIC is < 6e-05 µg/mL.
